Results gathered from unrelated publications.
Compare with care: the assays were run in different laboratories.
TOP2A: DNA topoisomerase 2-alpha (TOP2A, Homo sapiens, UniProt P11388)
DHFR: Dihydrofolate reductase (DHFR, Homo sapiens, UniProt P00374)
FAAH: Fatty-acid amide hydrolase 1 (FAAH, Homo sapiens, UniProt O00519)
HTR2B: 5-hydroxytryptamine receptor 2B (HTR2B, Homo sapiens, UniProt P41595)
HTR2C: 5-hydroxytryptamine receptor 2C (HTR2C, Homo sapiens, UniProt P28335)

For O=c1nc(SCc2cc(F)cc(C(F)(F)F)c2)nc(SCc2nc3ccccc3[nH]2)[nH]1, the IC50 was 31.7 µM (TOP2A; enzyme activity; inhibitor).
The IC50 of S=C(NN=Cc1ccc(N2CCCCC2)cc1)NC1CCCCC1 is reported as 41.2 µM (DHFR; enzyme activity; inhibitor).
CC(=O)Nc1ccc(Nc2nc(-c3sc(N)nc3C)cs2)cc1 has an IC50 of > 10 µM (Lysyl oxidase homolog 1 (LOXL1, Homo sapiens, UniProt Q08397); enzyme activity; inhibitor; fluorescence; with preincubation).
CC(C)NCC(COc1cccc2ccccc12)OC(=O)C=Cc1ccc(O)c(O)c1 (stereo not drawn) has an IC50 of 0.048 µM (DHFR; enzyme activity; inhibitor; absorbance).
The IC50 of O=C(Nc1ccc(-c2cnc3ccccc3c2)cc1)C1CCN(S(=O)(=O)c2ccccc2Cl)CC1 is reported as 0.016 µM (FAAH; enzyme activity; inhibitor; fluorescence).
For Nc1ccccc1OC(=O)C=Cc1ccc(O)c(O)c1, the IC50 was 16.9 µM (DHFR; enzyme activity; inhibitor; absorbance).
S=C(NCc1ccccc1)NN=Cc1ccc(N2CCCCC2)cc1 has an IC50 of 31.3 µM (DHFR; enzyme activity; inhibitor).
With O=C(C=Cc1ccc(O)c(O)c1)Oc1ccccc1 the IC50 was 15.4 µM (DHFR; enzyme activity; inhibitor; absorbance).
O=c1nc(SCc2cc(F)cc(C(F)(F)F)c2)nc(SCc2ccc3ncsc3c2)[nH]1 has an IC50 of 36.3 µM (TOP2A; enzyme activity; inhibitor).
With Cc1[nH]c2ccccc2c1C(=O)C(C)N1CCC(c2nccn2C)C1 (stereo not drawn) the IC50 was 0.0369 µM (HTR2B; calcium signal; antagonist).
O=C(Nc1ccc(-c2cccc3cccnc23)cc1)C1CCN(S(=O)(=O)c2ccccc2Cl)CC1 gave an IC50 of 0.135 µM (FAAH; enzyme activity; inhibitor; fluorescence).
For O=c1cc(-c2ccc(O)cc2)oc2c([C@@H]3OC[C@H](O)[C@H](O)[C@H]3O)c(O)c([C@@H]3O[C@H](CO)[C@@H](O)[C@H](O)[C@H]3O)c(O)c12, the IC50 was 86.1 µM (Calcium/calmodulin-dependent protein kinase type II subunit alpha (CAMK2A, Homo sapiens, UniProt Q9UQM7); enzyme activity; inhibitor).
With NCC1Cc2cc(F)ccc2N(C(=O)Cc2cc(F)ccc2Br)C1 (stereo not drawn) the IC50 was 43.4 µM (HTR2C; calcium signal; antagonist).
The IC50 of Cc1ccc(CNC(=S)NN=Cc2ccc(N3CCCCC3)cc2)cc1 is reported as 33.9 µM (DHFR; enzyme activity; inhibitor).
O=C(C=Cc1ccc(O)c(O)c1)OCc1ccccc1 has an IC50 of 12.6 µM (DHFR; enzyme activity; inhibitor; absorbance).
The IC50 of S=C(NN=Cc1ccc(N2CCCCC2)cc1)Nc1c(Cl)cccc1Cl is reported as 36.3 µM (DHFR; enzyme activity; inhibitor).
O=C(Nc1ccc(-c2ccc3ccccc3n2)cc1)C1CCN(S(=O)(=O)c2ccccc2Cl)CC1 has an IC50 of 0.0035 µM (FAAH; enzyme activity; inhibitor; fluorescence).
Cc1[nH]c2ccccc2c1SCCNC(=O)CN1CCC(C)C1 (stereo not drawn) has an IC50 of 3.68 µM (HTR2B; calcium signal; antagonist).
With S=C(NN=Cc1ccc(N2CCCCC2)cc1)Nc1ccc(Br)cc1 the IC50 was 26.1 µM (DHFR; enzyme activity; inhibitor).
c1ccc(O[C@H]2CCN(Cc3ccc(-c4ccn[nH]4)o3)C2)cc1 gave an IC50 of 15.6 µM (HTR2B; calcium signal; antagonist).
With CC(C)c1ccc(CSc2nc(SCc3ccc4sccc4c3)[nH]c(=O)n2)cc1 the IC50 was 14.2 µM (TOP2A; enzyme activity; inhibitor).
COc1ccccc1CC1CCN(CC(=O)c2cc(C)[nH]c2C)C1 (stereo not drawn) has an IC50 of 23 µM (HTR2C; calcium signal; antagonist).
With Cc1cccc(C)c1NC(=S)NN=Cc1ccc(N2CCCCC2)cc1 the IC50 was 18.3 µM (DHFR; enzyme activity; inhibitor).
The IC50 of Cc1nc(CSc2nc(SCc3cc(F)cc(C(F)(F)F)c3)nc(=O)[nH]2)cs1 is reported as 55 µM (TOP2A; enzyme activity; inhibitor).
For O=C(c1cc(C2CCNC2)[nH]n1)N1CCC(c2cccc(Cl)c2)C1 (stereo not drawn), the IC50 was 8.5 µM (HTR2C; calcium signal; antagonist).
S=C(NCCc1ccccc1)NN=Cc1ccc(N2CCCCC2)cc1 gave an IC50 of 22.9 µM (DHFR; enzyme activity; inhibitor).
Oc1cc(CN2CCN3CCCCC3C2)c2ccccc2c1 (stereo not drawn) gave an IC50 of 0.586 µM (HTR2B; calcium signal; antagonist).
The IC50 of S=C(NN=Cc1ccc(N2CCCCC2)cc1)Nc1cccc(Br)c1 is reported as 30.2 µM (DHFR; enzyme activity; inhibitor).
For Cc1[nH]c2ccccc2c1SCCNC(=O)C1NCCC1C1CC1 (stereo not drawn), the IC50 was 38.2 µM (HTR2C; calcium signal; antagonist).
With O=c1nc(SCc2cc(F)cc(C(F)(F)F)c2)nc(SCc2ccc3ccccc3n2)[nH]1 the IC50 was 18.6 µM (TOP2A; enzyme activity; inhibitor).
